Rows were chosen to be rich in hits. Some 5.9% of all compounds tested hit in one or more screens of this group.
KDM4C inh – inhibitors of human demethylase GASC-1 KDM4C | GST-KDM4C 2-372, H3K9me3 peptide, LANCE TR-FRET | inhibition, % at 12.5 µM | actives 0.15% (n = 96,000);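 active = mean replicate inhibition above about 25%, with at least 55% of replicates also reaching it, limit read from the data, passing the limit was not always enough; inconclusive = only one of those two conditions met; inactive = neither condition met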
Target sequence (Q9H3R0 2-372 limits assumed): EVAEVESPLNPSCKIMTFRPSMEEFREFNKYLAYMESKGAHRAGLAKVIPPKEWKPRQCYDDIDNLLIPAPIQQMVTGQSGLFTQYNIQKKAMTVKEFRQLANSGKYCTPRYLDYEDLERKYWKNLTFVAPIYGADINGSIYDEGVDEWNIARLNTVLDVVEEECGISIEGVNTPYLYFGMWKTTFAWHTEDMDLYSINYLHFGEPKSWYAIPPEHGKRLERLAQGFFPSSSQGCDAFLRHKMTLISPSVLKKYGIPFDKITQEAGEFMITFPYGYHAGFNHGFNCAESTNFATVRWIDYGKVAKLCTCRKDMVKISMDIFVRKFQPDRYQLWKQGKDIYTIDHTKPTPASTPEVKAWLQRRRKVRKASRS
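Assay system: GST-GASC-1 enzyme fragment 2-372 | Amount: 10 nM enzyme | Medium: HEPES buffer, pH 7.5, plus ascorbate | Reagent: H3K9me3 peptide substrate, Fe(II), 2-oxoglutarate | Doses: Single-point compound screen | Incubation: 30 min demethylation and 1 h detection at room temperature | Measured by: LANCE TR-FRET, excitation 340 nm, emissions 618 and 671 nm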
Tcruzi prolif – blocks T. cruzi growth in NIH3T3 culture; T. cruzi beta-gal in NIH3T3, GalScreen luminescence, 90 h; inhibition, % at 8.34 µM; actives 5.9% (n = 77,000);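 active = mean inhibition above about 93%, with at least 55% of replicates each passing it, limit read from the data, passing the limit was not always enough; inconclusive = only one of those two conditions holds; inactive = neither condition holds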
IDH1 R132H inh – blocks human IDH1 R132H reductase activity. O75874. actives 0.18% (n = 70,000). inhibition, % at 10 µM. diaphorase/resazurin fluorescence, 60 min; in the data active = inhibition above about 34%; inconclusive = no clear call, values can overlap the other calls; inactive = below about 11%;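 note: 0% = DMSO and 100% = no enzyme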
Pf Dd2 inh – inhibitors of Plasmodium falciparum Dd2 growth; P. falciparum Dd2 growth, SYBR Green, 72 h; hits give low values; activity change, % at 10 µM; actives 2.3% (n = 94,000); AID 1159554; in the data active = activity change below about -80%; inconclusive = no clear call, values can overlap the other calls
The depositor's hits bear a star; ? = inconclusive; / = not tested or not shown.

SMILES	KDM4C inh	Tcruzi prolif	IDH1 R132H inh	Pf Dd2 inh
CCCC(=O)c1ccc(OCc2nc3ccccc3[nH]2)cc1	/	/	0.2	/
C[C@@H]1CN([C@@H](C)CO)C(=O)c2cc(NC(=O)Nc3ccccc3)ccc2O[C@@H](C)CCCCO[C@@H]1CN(C)C(=O)C1CCCCC1	0.0	35.1	2.2	-83.5*
CC(C)CC#Cc1ccc2c(c1)O[C@H](CN(C)C(=O)Nc1ccccc1F)[C@H](C)CN([C@@H](C)CO)S2(=O)=O	7.5	51.3	0.0	-26.9
O=C(c1cccc(F)c1)N1CC(=O)N2[C@H](CO)[C@H](c3ccc(-c4cccnc4)cc3)[C@@H]2C1	-1.4	/	/	10.1
Cc1ccc(C(=O)CSc2nnc(-c3cccc(F)c3)n2-c2ccccc2)c(C)c1	/	/	-0.3	/
CNC[C@@H]1OCCCC[C@@H](C)Oc2ccc(NC(=O)Nc3ccc(C(F)(F)F)cc3)cc2C(=O)N([C@@H](C)CO)C[C@@H]1C	-0.9	9.3	3.4	2.9
C[C@@H]1CCCCO[C@H](CN(C)C(=O)Nc2ccccc2)[C@H](C)CN([C@@H](C)CO)C(=O)c2cc(NS(=O)(=O)c3ccccc3)ccc2O1	-1.1	/	/	-84.1*
C[C@@H]1CN([C@@H](C)CO)C(=O)c2cc(NC(=O)Nc3ccc(F)cc3)ccc2O[C@@H](C)CCCCO[C@@H]1CN(C)C(=O)C1CCCCC1	0.5	19.2	/	-85.3*
CNC(=O)C[C@@H]1CC[C@H]2[C@@H](COC[C@@H](O)CN2Cc2ccccc2F)O1	-0.6	/	/	33.6
CCc1cccc(-n2c(-c3ccco3)nc3c(cnn3-c3ccccc3Cl)c2=O)c1	/	/	46.3*	/
COc1ccc(NC(=O)Nc2ccc3c(c2)C(=O)N([C@H](C)CO)C[C@H](C)[C@@H](CN(C)CC2CC2)OCCCC[C@H](C)O3)cc1	0.8	92.5	/	-84.2*
COc1ccc2c3c([nH]c2c1)[C@@H](CO)N(Cc1ccccc1F)CC31CCN(C(=O)C2CCC2)CC1	-1.3	/	/	-75.4
C[C@@H]1CN([C@@H](C)CO)C(=O)c2cccc(NC(=O)CCCCCC(=O)Nc3ccccc3N)c2O[C@@H]1CN(C)Cc1ccccc1	1.9	/	/	-87.1*
O=C(NCCCn1ccnc1)c1cc(-c2ccc(Br)cc2)nc2ccccc12	/	/	41.7*	/
Cc1ccc(C2C(C(=O)c3sc(-c4ccccc4)nc3C)C(=O)C(=O)N2CCN(C)C)o1 (stereo not given)	/	/	0.3	/
CN1Cc2cc3c(cc2CCC(=O)c2cc4c(cc2C1)OCO4)OCO3	/	/	0.4	/
COC(=O)c1ccccc1NC(=O)Cn1ccc([N+](=O)[O-])n1	/	/	0.0	/
COc1ccccc1-c1ccc2c(c1)[C@@H]1[C@@H](CCN1C(=O)C1CCCCC1)[C@@H](CO)N2	/	-23.9	/	-85.0*
C[C@@H]1CN([C@H](C)CO)C(=O)c2cc(NC(=O)CCC(F)(F)F)ccc2O[C@@H](C)CCCCO[C@@H]1CN(C)S(=O)(=O)c1cccs1	0.1	68.3	-0.6	-84.7*
C[C@@H]1CN([C@H](C)CO)C(=O)c2cccc(NC(=O)Nc3ccccc3)c2O[C@@H]1CN(C)Cc1ccc(Cl)c(Cl)c1	-0.8	66.0	/	-85.9*
CCC(=O)N1CC2(CCN(C(=O)Nc3ccc(F)cc3)CC2)c2c([nH]c3cc(OC)ccc23)[C@H]1CO	0.1	/	/	-84.3*
Cc1cccc(CN(C)C[C@@H]2Oc3ncc(/C=C/c4ccccc4)cc3C(=O)N([C@H](C)CO)C[C@@H]2C)c1	1.5	86.4	0.4	-60.4
C=CCNC(=O)[C@H]1[C@@H]2C(=O)O[C@@H](c3ccccc3)[C@@H](c3ccccc3)N2[C@@H](c2ccc(O)cc2)[C@]12C(=O)Nc1ccccc12	/	/	-0.2	/
CN(C)C(=O)c1cccc(-c2ccc([C@@H]3[C@H](CO)N4CCCCN(Cc5cccnc5)C[C@@H]34)cc2)c1	-0.9	13.4	/	-5.5
COc1ccc(Cl)cc1NC(=O)CSc1nnc(-c2ccccc2)n1-c1ccc(C)cc1	/	/	0.2	/
SMILES	KDM4C inh	Tcruzi prolif	IDH1 R132H inh	Pf Dd2 inh
Cc1ccc(S(=O)(=O)N(C)C[C@@H]2OCCCC[C@@H](C)Oc3ccc(NC(=O)Nc4ccc5c(c4)OCO5)cc3C(=O)N([C@@H](C)CO)C[C@@H]2C)cc1	-1.1	/	/	-83.1*
Cc1cccc(NC(=O)CSc2nnc(-c3ccc(Cl)cc3)n2-c2cccc(C)c2)c1	/	/	-0.2	/
CO[C@@H](CN(C)C(=O)Nc1ccc(C(F)(F)F)cc1)[C@@H](C)CN(Cc1ccccc1Cl)[C@@H](C)CO	0.1	72.1	-0.7	-50.7
Cn1cnc(S(=O)(=O)N2CCCCN3[C@H](CO)[C@H](c4ccc(-c5ccccc5)cc4)[C@@H]3C2)c1	-1.2	55.2	/	29.0
Cc1cccc(S(=O)(=O)N2CCCCN3[C@@H](CO)[C@H](c4ccc(-c5ccccc5)cc4)[C@@H]3C2)c1	/	93.5	/	11.7
COc1ccccc1S(=O)(=O)N(C)C[C@H]1Oc2cc(Br)ccc2S(=O)(=O)N([C@@H](C)CO)C[C@H]1C	0.5	/	/	4.5
O=C(Cc1ccncc1)NCC[C@H]1CC[C@H](NC(=O)C2CCCC2)[C@H](CO)O1	57.5*	/	70.9*	15.1
COc1ccc2c3c(n(C)c2c1)[C@H](CO)N(Cc1cc(F)ccc1F)CC31CCN(C(=O)C2CC2)CC1	1.3	/	/	?
COc1ccc2c3c(n(C)c2c1)[C@@H](CO)N(S(=O)(=O)c1ccc(C)cc1)CC31CCN(S(=O)(=O)c2ccc(C)cc2)CC1	2.1	/	/	-84.9*
C[C@H]1CN([C@@H](C)CO)S(=O)(=O)c2ccc(-c3cccc(F)c3)cc2O[C@@H]1CN(C)C(=O)c1cccc(F)c1	-1.7	83.3	2.2	-54.2
CN1C(=O)c2cc(NC(=O)Cc3cccs3)ccc2OC[C@H]2O[C@@H](CC(=O)N[C@H]3CCN(Cc4ccccc4)C3)CC[C@@H]21	1.5	52.0	/	/
C[C@@H]1CN([C@H](C)CO)C(=O)Cc2cc(NS(=O)(=O)c3cccs3)ccc2O[C@@H]1CN(C)Cc1ccc(C(=O)Nc2ccccc2N)cc1	-0.7	/	/	-85.6*
C[C@@H]1CCCCO[C@H](CN(C)Cc2ccncc2)[C@H](C)CN([C@H](C)CO)C(=O)c2cc(NC(=O)Nc3ccc(C(F)(F)F)cc3)ccc2O1	1.8	87.2	/	-84.2*
C[C@@H]1CN([C@H](C)CO)C(=O)c2cccc(NC(=O)c3cnccn3)c2O[C@H]1CN(C)Cc1ccc(C(=O)Nc2ccccc2N)cc1	-0.5	/	/	-90.9*
Cn1cnnc1SCc1nc2ccc([N+](=O)[O-])cc2[nH]1	/	/	-1.5	/
N#Cc1ccccc1NC(=O)CCCN1C(=O)c2ccccc2C1=O	/	/	0.1	/
Cc1ccc(S(=O)(=O)N(C)C[C@@H]2OCCCC[C@@H](C)Oc3ccc(NC(=O)NC4CCCCC4)cc3C(=O)N([C@@H](C)CO)C[C@H]2C)cc1	0.4	39.9	3.0	-71.2
C[C@H]1CCCCO[C@@H](CN(C)C(=O)C2CCCCC2)[C@@H](C)CN([C@@H](C)CO)C(=O)c2cc(NC(=O)c3ccncc3)ccc2O1	-0.3	18.5	-3.7	-80.9*
COc1cc(CN2CC3(CCN(C)CC3)c3c([nH]c4cc(OC)ccc34)[C@@H]2CO)cc(OC)c1	/	/	/	17.3
O=C(CCCCC(=O)NN=C1CCCCCC1)NO	/	/	-0.1	/
COc1ccc(S(=O)(=O)N(C)C[C@@H]2OCCCC[C@@H](C)Oc3ccc(NC(=O)Nc4ccccc4)cc3C(=O)N([C@@H](C)CO)C[C@@H]2C)cc1	0.4	74.2	-1.0	-82.7*
O=C(c1ccccn1)N1CC(=O)N2[C@H](C1)[C@@H](c1ccc(C#CCc3ccccc3)cc1)[C@@H]2CO	0.0	/	/	-81.9*
CC(=O)O[C@]1(C(C)=O)CC[C@H]2[C@@H]3C=C(Cl)C4=CC(=O)C5CC5[C@]4(C)[C@H]3CC[C@@]21C (stereo not given in full)	/	/	0.1	/
